Results as given in ChEMBL document CHEMBL1145431, “Improved anti-osteoporosis potency and reduced endometrial membrane hyperplasia during hormone replacement therapy with estrogen-RGD peptide conjugates” (2007).
Where a SMILES comes first, the peptide text is derived from it. The star is where a group is joined. Succinyl(O17-estradiol) = C[C@]12CC[C@@H]3c4ccc(O)cc4CC[C@H]3[C@@H]1CC[C@@H]2OC(=O)CCC(=O)*; X2 = C[C@]12CC[C@@H]3c4ccc(OCC(=O)*)cc4CC[C@H]3[C@@H]1CCC2=O

Legend:
[1] = test system: Mus musculus; assay: Effect on dry weight of femurs in mouse at 0.1103 mmol/kg, po; type: functional, Femur
Procedure, shortened: (§1)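 Female Kuiming mice (7 weeks old, 30.7 ± 3.1 g) under abdominal OVX, sham group abdominorotomy only. From day 5 after surgery, dosed orally once daily for 4 weeks at 110.3 × 10-3 mmol/kg in 0.5% CMC (0.2 mL), vehicle group CMC alone. Blood drawn retro-orbitally, then left femur and organs removed under pentobarbital (40.0 mg/kg, i.p.).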

[2] = test system: Mus musculus; assay: Effect on femur ash weight in mouse at 0.1103 mmol/kg, po; type: functional; procedure, shortened: as §1
[3] = test system: Mus musculus; assay: Effect on lenght of femur in mouse at 0.110 mmol/kg, po; type: functional; procedure, shortened: as §1
[4] = test system: Mus musculus; assay: Effect on calcium level in mouse at 0.1103 mmol/kg, po; type: functional; procedure, shortened: as §1
[5] = test system: Mus musculus; assay: Effect on phosphorus level in mouse at 0.110 mmol/kg, po; type: functional; procedure, shortened: as §1
[6] = test system: Mus musculus; assay: Effect on serum calcium level in mouse at 0.1103 mmol/kg, po; type: functional
Procedure, shortened: (§2)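 Oral OVX Kuiming mouse model, dosed daily for 4 weeks at 110.3 × 10-3 mmol/kg in 0.5% CMC. Retro-orbital blood stood 30 min at room temperature and was spun at 3000 g for 20 min. Serum kept at -20 °C. Calcium read by o-methylphenolphthalein complexone, phosphorus by molybdenum blue, ALP by activity on disodium phenylphosphate substrate.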

[7] = test system: Mus musculus; assay: Effect on serum phosphorous Concentration in mouse at 0.110 mmol/kg, po; type: functional; procedure, shortened: as §2
[8] = test system: Mus musculus; assay: Effect on serum ALP level in mouse at 0.1103 mmol/kg, po; type: functional; procedure, shortened: as §2
[9] = test system: Mus musculus; assay: Effect on lung weight in mouse at 0.1103 mmol/kg, po; type: functional; procedure, shortened: as §1
[10] = test system: Mus musculus; assay: Effect on liver weight in mouse at 0.1103 mmol/kg, po; type: functional; procedure, shortened: as §1
[11] = test system: Mus musculus; assay: Effect on spleen weight in mouse at 0.1103 mmol/kg, po; type: functional; procedure, shortened: as §1
[12] = test system: Mus musculus; assay: Increase in body weight in ovariectomized mouse at 0.1103 mmol/kg, ip once daily for 4 weeks; type: functional
Procedure, shortened: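 Female Kuiming mice (30.7 ± 3.1 g) underwent abdominal OVX; the sham group had abdominorotomy only. From day 5 after surgery, i.p. dosing once daily for 4 weeks at 110.3 × 10-3 mmol/kg in aqueous 0.5% CMC. Body weight was recorded on the day of the last administration.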

[13] = test system: Mus musculus; assay: Effect on serum ALP lavel in ovariectomized mouse at 0.1103 mmol/kg, ip once daily for 4 weeks; type: functional
Procedure, shortened: (§3)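 OVX Kuiming mice dosed i.p. daily for 4 weeks in 0.5% CMC. Blood taken retro-orbitally on the day after the last dose, stood 30 min, spun at 3000 g for 20 min, serum stored at -20 °C. Calcium by o-methylphenolphthalein complexone, phosphorus by molybdenum blue, ALP by activity with disodium phenylphosphate substrate.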

[14] = test system: Mus musculus; assay: Effect on serum calcium level in ovariectomized mouse at 0.1103 mmol/kg, ip once daily for 4 weeks; type: functional; procedure, shortened: as §3
[15] = test system: Mus musculus; assay: Effect on serum phosphorus level in ovariectomized mouse at 0.1103 mmol/kg, ip once daily for 4 weeks; type: functional; procedure, shortened: as §3
[16] = test system: Mus musculus; assay: Effect on dry weight of femurs in ovariectomized mouse at 0.1103 mmol/kg, ip once daily for 4 weeks; type: functional, Femur
Procedure, shortened: (§4)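 Female Kuiming mice (7 weeks, 30.7 ± 3.1 g) ovariectomized, sham group abdominorotomy. From day 5, i.p. once daily for 4 weeks at 110.3 × 10-3 mmol/kg in 0.5% CMC. Left femur cleaned, length measured, defatted in chloroform-methanol (2:1, 2 × 3 h), dried 120 °C 6 h for dry weight, ashed 800 °C 8 h. Mineral content = ash/dry weight. Ash dissolved in 6 N HCl and diluted. Ca by o-methylphenolphthalein complexone, P by molybdenum blue. Lungs and livers weighed directly.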

[17] = test system: Mus musculus; assay: Effect on femur ash weight in ovariectomized mouse at 0.1103 mmol/kg, ip once daily for 4 weeks; type: functional; procedure, shortened: as §4
[18] = test system: Mus musculus; assay: Effect on femur length in ovariectomized mouse at 0.1103 mmol/kg, ip once daily for 4 weeks; type: functional; procedure, shortened: as §4
[19] = test system: Mus musculus; assay: Effect on calcium level in ovariectomized mouse at 0.1103 mmol/kg, ip once daily for 4 weeks; type: functional; procedure, shortened: as §4
[20] = test system: Mus musculus; assay: Effect on phosphorus level in ovariectomized mouse at 0.1103 mmol/kg, ip once daily for 4 weeks; type: functional; procedure, shortened: as §4
[21] = test system: Mus musculus; assay: Effect on spleen weight in ovariectomized mouse at 0.1103 mmol/kg, ip once daily for 4 weeks; type: functional
Procedure, shortened: (§5)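 Female Kuiming mice (7 weeks old, 30.7 ± 3.1 g), abdominal OVX under pentobarbital (40.0 mg/kg i.p.). From day 5 after surgery, i.p. injection once daily for 4 weeks, compound in aqueous 0.5% CMC prepared just before use. The day after the last dose, mice were anesthetized and killed, and lungs, livers, spleens and uteri were removed and weighed directly. n = 12, ANOVA, p < 0.05.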

[22] = test system: Mus musculus; assay: Effect on mineral content in ovariectomized mouse at 0.1103 mmol/kg, ip once daily for 4 weeks; type: functional; procedure, shortened: as §4
[23] = test system: Mus musculus; assay: Effect on lung weight in ovariectomized mouse at 0.1103 mmol/kg, ip once daily for 4 weeks; type: functional; procedure, shortened: as §4
[24] = test system: Mus musculus; assay: Effect on liver weight in ovariectomized mouse at 0.110 mmol/kg, ip once daily for 4 weeks; type: functional; procedure, shortened: as §4
[25] = test system: Mus musculus; assay: Effect on uterus weight in ovariectomized mouse at 0.1103 mmol/kg, ip once daily for 4 weeks; type: functional; procedure, shortened: as §5
[26] = test system: Mus musculus; assay: Effect on uterus weight in mouse at 0.1103 mmol/kg, po; type: functional

Compound	Activity [1] [mg]	Activity [2] [mg]	Activity [3] [cm]	Activity [4] [%]	Activity [5] [%]	Activity [6] [mmol/L]	Activity [12] [g]	Activity [13] [U/L]	Activity [14] [mmol/L]	Activity [15] [mmol/L]	Activity [16] [mg]	Activity [17] [mg]	Activity [18] [cm]	Activity [19] [%]	Activity [20] [%]	Activity [21] [mg]	Ratio [22]	Activity [23] [mg]	Activity [24] [g]	Activity [25] [mg]	other results
C[C@]12CC[C@@H]3c4ccc(O)cc4CC[C@H]3[C@@H]1CC[C@@H]2OC(=O)CCC(=O)N[C@@H](CCCNC(=N)N)C(=O)NCC(=O)N[C@@H](CC(=O)O)C(=O)N[C@@H](Cc1ccccc1)C(=O)O ({Succinyl(O17-estradiol)}-RGDF-OH)	62.7	30	1.638	51.903	24.9	2.04	34.8	31.486	2.005	1.605	66	34.8	1.635	52.798	24.665	142	0.533	164	1.391	71.2	Activity [7]: 1.6 mmol/L; Activity [8]: 35.511 U/L; Activity [9]: 167 mg; Activity [10]: 1.338 g; Activity [11]: 142 mg; Activity [26]: 38.2 mg
N=C(N)NCCC[C@H](N)C(=O)NCC(=O)N[C@@H](CC(=O)O)C(=O)N[C@@H](CO)C(=O)O	–	–	–	–	–	–	34	36.643	2.01	1.603	59.8	27.8	1.617	43.48	24.888	138	0.396	168	1.295	71	–
CC(C)[C@H](NC(=O)[C@H](CC(=O)O)NC(=O)CNC(=O)[C@H](CCCNC(=N)N)NC(=O)COc1ccc2c(c1)CC[C@@H]1[C@@H]2CC[C@]2(C)C(=O)CC[C@@H]12)C(=O)O (X2-RGDV-OH)	–	–	–	–	–	–	34.1	32.229	2.008	1.602	63.9	21.9	1.628	47.173	24.75	131	0.429	168	1.389	51.9	–
N=C(N)NCCC[C@H](N)C(=O)NCC(=O)N[C@@H](CC(=O)O)C(=O)N[C@@H](Cc1ccccc1)C(=O)O (H-RGDF-OH)	–	–	–	–	–	–	33.3	35.643	2.012	1.599	60	22.5	1.62	43.815	24.585	134	0.423	163	1.413	69.8	–
C[C@]12CC[C@@H]3c4ccc(O)cc4CC[C@H]3[C@@H]1CC[C@@H]2O [ESTRADIOL]	63.1	22.2	1.62	41.729	24.53	2.02	34.1	35.286	2.013	1.601	57.7	28.5	1.63	44.466	24.995	151	–	168	1.565	177.1	Activity [7]: 1.6 mmol/L; Activity [8]: 37.705 U/L; Activity [9]: 168 mg; Activity [10]: 1.335 g; Activity [11]: 141 mg
